For series [1], the system named is Homo sapiens. The series can be described thus: Toxicity in healthy human assessed as occurrence of contact dermatitis at 250 […], po. Also on record: route oral. Format: organism-based. As to conditions: in vivo. The procedure, abridged:
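Randomized, double-blind, placebo-controlled single ascending oral doses in healthy volunteers (cohorts of 6 active, 2 placebo; 25–1,500 mg). After a 10-h fast, dose given with 240 ml water; fasting continued 4 h. Subjects were confined to 96 h postdose. AEs were recorded throughout dosing and at follow-up, reported as number and percentage of subjects with events per treatment.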

Series [2] has as its system Homo sapiens. The series can be described thus: Toxicity in healthy human assessed as occurrence of erythema at 250 […], po. Particulars: in vivo. Also on record: route oral. Format: organism-based.
The test system of series [3] is Homo sapiens. The series can be described thus: Toxicity in healthy human assessed as occurrence of headache at 50 […], po. It counts as organism-based. The arrangement: route oral. Particulars: in vivo.
In series [4] the test system is Homo sapiens. The series can be described thus: Toxicity in healthy human assessed as occurrence of abdominal pain at 125 […], po. It counts as organism-based, Abdomen. The arrangement: route oral. Particulars: in vivo. The procedure, abridged:
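Double-blind, placebo-controlled single ascending oral dose; two placebo and six active subjects per cohort. Adverse events were recorded throughout the dosing period and at follow-up, with confinement to 96 h after dosing. Results are reported as number and percentage of subjects with the event (n/N × 100).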

Series [5] deals with Homo sapiens. The series can be described thus: Toxicity in healthy human assessed as occurrence of ear pain at 500 […], po. As to conditions: in vivo. It counts as organism-based. Also on record: route oral.
Series [6] is described as follows: Renal clearance in healthy human at 50 […], po administered as single dose. Format: ADME, organism-based, Kidney. The arrangement: route oral. Particulars: in vivo, read-out: CL_renal (converted). In outline: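 Renal clearance (CL_r) came from noncompartmental analysis of plasma drawn through 96 h and urine collected over fixed intervals to 96 h. Subjects were fasted healthy volunteers, six per dose cohort, given one oral dose with 240 ml water. Plasma and urine were assayed by LC-MS/MS after solid-phase extraction, with urine LLOQ 200 ng/ml. Values are means (SD).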

The subject of series [7] is Streptococcus pneumoniae. The series can be described thus: Antimicrobial activity against ciprofloxacin-resistant Streptococcus pneumoniae. It counts as functional.
Series [8] can be described thus: Cmax in healthy human at 500 mg, po administered as single dose. As to conditions: in vivo.
A short description of series [9]: Tmax in healthy human at 250 mg, po administered as single dose. Particulars: in vivo.
The nature of series [10]: Cmax in healthy human at 1000 mg, po administered as single dose. As to conditions: in vivo.
In series [11] the test system is Homo sapiens. The series can be described thus: Terminal volume of distribution in healthy human at 125 mg, po administered as single dose. Particulars: in vivo.
Series [12] relates to Homo sapiens. The series can be described thus: Terminal volume of distribution in healthy human at 500 mg, po administered as single dose. Particulars: in vivo.

The structures appear in SMILES notation. Converted amounts (≈) assume the structure as drawn.

`COc1c(N2C[C@@H](C)C[C@H](N)C2)ccc2c(=O)c(C(=O)O)cn(C3CC3)c12` [NEMONOXACIN]: the Activity in [1], in [2], in series [3], in series [4] and in series [5] was 0% each time. Also, the CL renal in series [6] was 2 mL/min/kg. For the same compound, in series [7], the MIC90 (usually an inhibitory concentration at the 90% level, which refers to growth in some studies and to a panel of isolates in others) amounted to 0.12 µg/mL (≈ 0.323 µM). The Cmax – broadly, the maximum level reached in the sampled fluid or tissue – in [8] stood at 3410 ng/mL; in series [10], 7220 ng/mL. The Tmax (commonly the time from dosing to the highest level) in [9] came to 55.2 min. For the same compound, the Vbeta in [11] stood at 3.38 L/kg; in series [12] it was 4.25 L/kg.

Source of the values: ChEMBL document CHEMBL1212766, “Dose escalation study of the safety, tolerability, and pharmacokinetics of nemonoxacin (TG-873870), a novel potent broad-spectrum nonfluorinated quinolone, in healthy volunteers” (Antimicrob Agents Chemother, 2010).
